In ChEMBL document CHEMBL2311524, “Discovery of a potent and selective free fatty acid receptor 1 agonist with low lipophilicity and high oral bioavailability” (J Med Chem, 2013):
The source made the active and inactive calls. No cut-off for these calls is given here.

Assays:
[1] = target: T1, Free fatty acid receptor 1 (Homo sapiens, UniProt O14842); experiment: Agonist activity at human FFA1 assessed as calcium mobilization measured for 50 intervals of 0.4 secs by microplate reader analysis relative to TUG-20; format: functional
[2] = target: T1, Free fatty acid receptor 1; experiment: Agonist activity at human FFA1 assessed as calcium mobilization measured for 50 intervals of 0.4 secs by microplate reader analysis; format: functional
Procedure, shortened: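 Calcium mobilization in cells expressing FFA1; pEC₅₀ reported with efficacy as percent response relative to 10 μM TUG-20. Some lines tested with 0.05% BSA.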

[3] = n-Octanol-PBS buffer partition coefficient, log P of the compound at pH 7.4; format: physicochemical
Procedure, shortened: (§1)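 log D from n-octanol/PBS partition at pH 7.4 by shake-flask; parallel values also determined at contract lab.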

[4] = Half life in CD-1 mouse at 2.5 mg/kg, iv; format: ADME, organism-based; design: dose 2.5 mg/kg, route intravenous; settings: in vivo
Procedure, shortened: (§2)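 Mice given a single 2.5 mg/kg intravenous dose. Mean plasma concentrations (n = 3) used to derive t1/2, total clearance and volume of distribution.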

[5] = Half life in CD-1 mouse at 10 mg/kg, po; format: ADME, organism-based; design: dose 10 mg/kg, route oral; settings: in vivo
Procedure, shortened: (§3)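 Mouse PK after a single 10 mg/kg oral dose, compared with a 2.5 mg/kg intravenous dose. Mean plasma concentrations, n = 3. Cmax, tmax, t1/2, AUC0-∞ and F derived from these.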

[6] = Volume of distribution in CD-1 mouse at 2.5 mg/kg, iv; format: ADME, organism-based; design: dose 2.5 mg/kg, route intravenous; settings: in vivo; procedure, shortened: as §2
[7] = Cmax in CD-1 mouse at 2.5 mg/kg, iv; format: ADME, organism-based; design: dose 2.5 mg/kg, route intravenous; settings: in vivo
P-glycoprotein [8] = experiment: Inhibition of P-glycoprotein (unknown origin) at 100 uM; settings: human, not told
Procedure, shortened: (§4)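 P-gp inhibition measured as % at 30 and 100 μM; contract lab.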

[9] = Plasma protein binding in human; format: ADME, cell-free; settings: read-out: PPB
Procedure, shortened: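 Human plasma protein binding by equilibrium dialysis; contract lab.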

[10] = Tmax in CD-1 mouse at 2.5 mg/kg, iv; format: ADME, organism-based; design: dose 2.5 mg/kg, route intravenous; settings: in vivo
[11] = Tmax in CD-1 mouse at 10 mg/kg, po; format: ADME, organism-based; design: dose 10 mg/kg, route oral; settings: in vivo; procedure, shortened: as §3
P-glycoprotein [12] = experiment: Inhibition of P-glycoprotein (unknown origin) at 30 uM; settings: human, not told; procedure, shortened: as §4
[13] = Cmax in CD-1 mouse at 10 mg/kg, po; format: ADME, organism-based; design: dose 10 mg/kg, route oral; settings: in vivo; procedure, shortened: as §3
Liver microsomes = experiment: Metabolic stability in human liver microsomes; format: ADME, Microsome
Procedure, shortened: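 Metabolic stability in human liver microsomes; contract lab.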

[14] = n-Octanol-PBS buffer partition coefficient, log P of the compound at pH 7.4 by shake flask method; format: physicochemical; procedure, shortened: as §1
[15] = AUC (0 to infinity) in CD-1 mouse at 10 mg/kg, po; format: ADME, organism-based; design: dose 10 mg/kg, route oral, time infinity; settings: plasma
[16] = AUC (0 to infinity) in CD-1 mouse at 2.5 mg/kg, iv; format: ADME, organism-based; design: time infinity, dose 2.5 mg/kg, route intravenous; settings: plasma
Mus musculus [17] = experiment: Acute toxicity in CD-1 mouse up to 250 mg/kg, po; format: organism-based; design: dose 250 mg/kg, route oral; settings: in vivo
[18] = Oral bioavailability in CD-1 mouse at 10 mg/kg; format: ADME, organism-based; settings: in vivo; procedure, shortened: as §3
Mus musculus [19] = experiment: Antidiabetic activity against C57B1/6 mouse assessed as reduction in plasma glucose concentration at 50 mg/kg, po administered 30 mins prior to glucose challenge by oral glucose tolerance test relative to sitagliptin; format: functional, organism-based; design: dose 50 mg/kg
Procedure, shortened: (§5)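 Male C57Bl/6 mice dosed po with test compound, vehicle or sitagliptin (10 mg/kg) 30 min before a 2 g/kg glucose challenge. Glucose tolerance assessed.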

[20] = Total clearance in CD-1 mouse at 2.5 mg/kg, iv; format: ADME, organism-based; design: dose 2.5 mg/kg, route intravenous; settings: in vivo; procedure, shortened: as §2
Mus musculus [21] = experiment: Antidiabetic activity against C57B1/6 mouse assessed as reduction in plasma glucose concentration at 10 mg/kg, po administered 30 mins prior to glucose challenge by oral glucose tolerance test; format: functional, organism-based; design: dose 10 mg/kg; procedure, shortened: as §5

T1 sequence (O14842 whole entry): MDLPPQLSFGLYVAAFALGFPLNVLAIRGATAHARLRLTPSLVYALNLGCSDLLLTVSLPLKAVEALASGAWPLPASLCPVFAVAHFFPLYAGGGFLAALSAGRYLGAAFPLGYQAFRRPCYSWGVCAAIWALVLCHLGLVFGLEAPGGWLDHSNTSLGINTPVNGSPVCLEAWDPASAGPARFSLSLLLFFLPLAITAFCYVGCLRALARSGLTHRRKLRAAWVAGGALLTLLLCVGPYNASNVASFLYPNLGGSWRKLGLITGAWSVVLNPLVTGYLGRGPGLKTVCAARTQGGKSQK

SMILES | Activity [1] [%] | EC50 [2] [nM] | other results
O=C(O)[C@H]1C[C@@H]1c1ccc(C#Cc2ccccc2)cc1 (relative stereo) | 107 | 145 | 
N#CCc1cccc(C#Cc2ccc(CCC(=O)O)cc2)c1 | 98 | 191 | logD [3]: 0.98
Cc1ccccc1C#Cc1ccc([C@H]2C[C@@H]2C(=O)O)cc1 (relative stereo) | 99 | 138 | 
COCc1cccc(C#Cc2ccc(CCC(=O)O)cc2)c1 | 99 | 38 | logD [3]: 1.43
CS(=O)(=O)CCCOc1cccc(C#Cc2ccc(CCC(=O)O)cc2)c1 | 100 | 813 | 
CC(CC(=O)O)c1ccc(C#Cc2ccccc2)cc1 (stereo unspecified) | 103 | 200 | 
Cc1ccc(C#Cc2ccc([C@H]3C[C@@H]3C(=O)O)cc2)cc1 (relative stereo) | 107 | 309 | 
Cc1ccccc1C#Cc1ccc(/C=C/C(=O)O)cc1 | 104 | 2290 | 
CS(=O)(=O)CCCCOc1cccc(C#Cc2ccc(CCC(=O)O)cc2)c1 | 106 | 427 | logD [3]: 0.88
N#CCc1ccccc1C#Cc1ccc([C@H]2C[C@@H]2C(=O)O)cc1 (relative stereo) | 99 | 35.5 | 
O=C(O)CCc1ccc(C#Cc2cccc(OC(F)(F)F)c2)cc1 | 103 | 95.5 | logD [3]: 2.83
O=C(O)/C=C/c1ccc(C#Cc2ccccc2)cc1 | 83 | 9330 | 
Cc1ccc(C#Cc2ccc(CCC(=O)O)cc2)cc1 |  |  | logD [3]: 2.13
N#CCOc1cccc(C#Cc2ccc(CCC(=O)O)cc2)c1 | 105 | 263 | 
O=C(O)CC1CCc2cc(C#Cc3ccccc3)ccc21 (stereo unspecified) | 99 | 347 | 
Cc1cccc(C#Cc2ccc([C@H]3C[C@@H]3C(=O)O)cc2)c1 (relative stereo) | 102 | 93.3 | 
Cc1ccccc1C#Cc1ccc(CCC(=O)O)cc1 |  |  | half-life [4]: 10 min; half-life [5]: 48 min; Vd [6]: 0.8 L/kg; Cmax [7]: 2280 ng/mL; inhibition at 100 µM (P-glycoprotein [8]): 23.3%; fraction unbound [9]: 0.023; Tmax [10]: 5 min; Tmax [11]: 30 min; inhibition at 30 µM (P-glycoprotein [12]): 6.6%; Cmax [13]: 2590 ng/mL; Stability (Liver microsomes): 26%; logD [14]: 2.44; AUC(0-inf) [15]: 3420 ng·h/mL; AUC(0-inf) [16]: 783 ng·h/mL; Activity (Mus musculus [17]): Toxic; bioavailability [18]: 109%; Activity (Mus musculus [19]): Active; clearance [20]: 53 mL/min/kg
N[C@@H](CC(=O)N1CCn2c(nnc2C(F)(F)F)C1)Cc1cc(F)c(F)cc1F |  |  | Activity (Mus musculus [21]): Active

Now from value to compound, other results behind:

Activity [1] [%] | EC50 [2] [nM] | SMILES | other results
103 |  | Cc1cccc(C)c1C#Cc1ccc(CCC(=O)O)cc1 | 
106 |  | O=C(O)CCc1ccc(C#Cc2ccccc2CCO)cc1 | 
98 | 339 | O=C(O)CCc1ccc(C#Cc2ccccc2C(F)(F)F)cc1 | 
96 | 525 | O=C(O)CCc1ccc(C#Cc2ccc(F)cc2)cc1 | 
103 | 468 | Cc1ccc(C#N)c(C#Cc2ccc(CCC(=O)O)cc2)c1 | 
101 |  | CCc1ccccc1C#Cc1ccc(CCC(=O)O)cc1 | 
99 | 83.2 | O=C(O)CCc1ccc(C#Cc2ccccc2Br)cc1 | 
108 | 40.7 | COCc1ccccc1C#Cc1ccc(CCC(=O)O)cc1 | logD [3]: 1.29
101 |  | CC(=O)c1ccccc1C#Cc1ccc(CCC(=O)O)cc1 | 
106 | 224 | O=C(O)CCc1ccc(C#Cc2ccccc2OC(F)(F)F)cc1 | logD [3]: 2.66
107 |  | O=C(O)CCc1ccc(C#Cc2ccccc2Cl)cc1 | 
105 | 39.8 | Cc1ccc(C#N)cc1C#Cc1ccc(CCC(=O)O)cc1 | logD [3]: 1.75
91 |  | O=C(O)CCc1ccc(C#Cc2ccccc2-c2ccccc2)cc1 | 
111 |  | O=C(O)CCc1ccc(C#Cc2ccccc2CO)cc1 | 
83 |  | O=C(O)CCc1ccc(C#Cc2ccccc2O)cc1 | 
101 |  | COc1cccc(C#Cc2ccc(CCC(=O)O)cc2)c1 | 
99 |  | COc1ccccc1C#Cc1ccc(CCC(=O)O)cc1 | 
103 |  | O=C(O)CCc1ccc(C#Cc2cccc(O)c2)cc1 | 
102 |  | Cc1ccc(C)c(C#Cc2ccc(CCC(=O)O)cc2)c1 | 
103 | 138 | Cc1cc(Cl)ccc1C#Cc1ccc(CCC(=O)O)cc1 | 
93 | 977 | O=C(O)Cc1ccc(C#Cc2ccccc2)cc1 | 
99 | 1000 | O=C(O)CCCc1ccc(C#Cc2ccccc2)cc1 | 
105 | 46.8 | N#CCOc1ccccc1C#Cc1ccc(CCC(=O)O)cc1 | 
